Laboratory results: ChEMBL document CHEMBL1126644, “Structure-activity relationships in the trans-hexahydroindolo[4,3-ab]phenanthridine ("benzergoline") series. 2. Resolution, absolute configuration, and dopaminergic activity of the selective D1 agonist CY 208-243 and its implication for an "extended rotamer-based dopamine receptor model"” (1993)

Tests used:
[1] = In vitro potency against adenylate cyclase in bovine retina; assay type: tissue-based
How it was run: (§1)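 Dopamine-sensitive adenylate cyclase assay on bovine retina tissue. Values are means of two to six independent experiments, each run in triplicate.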

[2] = organism: Bos taurus; assay: In vitro percent maximal stimulation relative to dopamine (125 uM) in bovine retina; assay type: functional
How it was run: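 Bovine retina adenylate cyclase stimulation, expressed as a percentage of the maximal effect produced by 125 μM dopamine.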

[3] = organism: Rattus norvegicus; assay: Tested in vitro for percent maximal inhibition in rat striatal slices (% of control) expressed as change of S2/S1 versus control at 1 uM
[4] = organism: Rattus norvegicus; assay: In vitro potency in rat striatal slices by electrically evoked acetylcholine release; assay type: functional
[5] = organism: Rattus norvegicus; assay: Tested in vitro for percent maximal inhibition in rat striatal slices (% of control) expressed as change of S2/S1 versus control at 1 uM; remark: listed apart in the source
[6] = Compound was evaluated for in vitro potency against adenylate cyclase in bovine retina; assay type: tissue-based; how it was run: as §1

| SMILES | pD2 [1] | Relative to DA [2] [%] | inhibition at 1 µM [3] [%] | pD2 [4] | inhibition at 1 µM [5] [%] | pD2 [6] |
| --- | --- | --- | --- | --- | --- | --- |
| Oc1ccc([C@@H]2CNCc3ccccc32)cc1O | 6 | 86 | 0 |  |  |  |
| CN1CCC[C@@H]2c3cccc4[nH]cc(c34)C[C@H]21 | 5.2 | 24 | 30 | 7.5 |  |  |
| CN1CCC[C@@H]2Cc3c(O)cccc3C[C@H]21 | 6.15 | 14 | 62 | 7.3 |  |  |
| CN1Cc2ccccc2[C@@H]2c3cccc4[nH]cc(c34)C[C@H]21 (racemic) [listing 1 of 2 here] |  | 57 |  |  | 0 |  |
| CN1Cc2ccccc2[C@@H]2c3cccc4[nH]cc(c34)C[C@H]21 (racemic) [listing 2 of 2 here] | 6.1 |  |  |  |  |  |
| CN1Cc2ccccc2[C@@H]2c3cccc4[nH]cc(c34)C[C@H]21 (stereo in doubt) [listing 1 of 2 here] |  | 68 |  |  |  |  |
| CN1Cc2ccccc2[C@@H]2c3cccc4[nH]cc(c34)C[C@H]21 (stereo in doubt) [listing 2 of 2 here] |  |  |  |  |  | 6.9 |
| CN1Cc2ccccc2[C@@H]2c3cccc4[nH]cc(c34)C[C@H]21 (stereo in doubt; (+)-1) |  | 0 |  |  |  |  |
| CN1CCc2cccc3c2[C@H]1Cc1ccc(O)c(O)c1-3 [APOMORPHINE] | 6.2 | 38 | 85 | 7.5 |  |  |
| Oc1cc2c(cc1O)C(c1ccccc1)CNCC2 (centres undefined) [SKF-38393] | 6.6 | 58 | 0 |  |  |  |
